Data set [1] can be described thus: Cytotoxicity against human neutrophils assessed as cell viability at 10 uM by trypan blue exclusion assay. It is filed as functional. The following applies: Neutrophil, read-out: Activity. An outline of the steps:
(§1)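 Human neutrophil viability was assessed by trypan blue exclusion after compound exposure at up to 100 μM for up to 60 min, including 10 μM, the concentration used in the respiratory burst studies.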

A short description of data set [2]: Cytotoxicity against human neutrophils at < 100 uM after 60 mins by trypan blue exclusion assay. It is filed as cell-based. The settings on record: neutrophil, 1 h. An outline of the steps: as §1
The nature of data set [3]: Antioxidant activity […] assessed as […] HOCl scavenging activity by spectrophotometry. It is filed as functional. Summed up: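 Cell-free HOCl scavenging. HOCl was made by diluting commercial bleach and quantified at 292 nm (ε = 350 mol−1 cm−1). It reacts with taurine to give taurine chloramine, which oxidizes TMB. Absorbance was read at 655 nm, with quercetin as the positive control.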

For a further data set, the system named is Neutrophil. Description: (§2) Antioxidant activity in human neutrophils assessed as inhibition of oxidative burst-induced ROS production by chemiluminescence assay. It is filed as functional, cell-based. Summed up: (§3)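 Human neutrophils were isolated and the respiratory burst was stimulated. Total ROS were measured by luminol-enhanced chemiluminescence (LumCL). DMSO replaced compound in the blanks, taken as 100%. Quercetin and apocynin served as positive controls, and IC50 was taken from concentration–response data.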

Data set [4] is described as follows: as §2. Type of data set: functional, cell-based. The following applies: Neutrophil. An outline of the steps: as §3
Data set [5] can be described thus: Antioxidant activity […] assessed as xanthine/xanthine oxidase-induced ROS scavenging activity by WST-1 assay. It is filed as functional. Summed up: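 Superoxide was generated by xanthine/xanthine oxidase and detected as reduction of the tetrazolium salt WST-1 to a soluble formazan (modified Tan and Berridge method). Quercetin was the positive control.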
(In general: Tetrazolium dyes change colour on reduction, which living cells bring about.)

For a further data set, the target named is T1, Myeloperoxidase (Homo sapiens, UniProt P05164).
T1 sequence (P05164 whole entry): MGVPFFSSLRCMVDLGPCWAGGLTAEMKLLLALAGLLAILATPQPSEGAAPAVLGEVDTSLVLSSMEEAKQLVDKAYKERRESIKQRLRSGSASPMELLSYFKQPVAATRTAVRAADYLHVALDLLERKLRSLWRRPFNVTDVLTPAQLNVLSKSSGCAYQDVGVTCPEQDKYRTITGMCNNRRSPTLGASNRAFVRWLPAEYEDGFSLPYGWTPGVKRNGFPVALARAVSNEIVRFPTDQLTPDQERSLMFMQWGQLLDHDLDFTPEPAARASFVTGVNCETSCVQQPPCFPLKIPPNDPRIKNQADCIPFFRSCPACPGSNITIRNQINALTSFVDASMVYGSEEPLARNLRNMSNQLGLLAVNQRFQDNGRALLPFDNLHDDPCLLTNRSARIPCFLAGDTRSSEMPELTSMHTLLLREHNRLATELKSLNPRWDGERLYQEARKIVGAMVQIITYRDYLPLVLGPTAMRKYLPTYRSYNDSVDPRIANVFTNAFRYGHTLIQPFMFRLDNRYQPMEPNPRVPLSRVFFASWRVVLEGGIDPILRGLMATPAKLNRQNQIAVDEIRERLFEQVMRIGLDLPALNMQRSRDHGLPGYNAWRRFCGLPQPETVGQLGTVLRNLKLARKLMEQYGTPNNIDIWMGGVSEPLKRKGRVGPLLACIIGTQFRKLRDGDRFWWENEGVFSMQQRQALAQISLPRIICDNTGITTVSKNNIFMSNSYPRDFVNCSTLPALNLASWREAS
In words: Inhibition of myeloperoxidase (unknown origin) using HOCl/taurine as substrate assessed as inhibition of taurine chloramine production by spectrophotometry. It is filed as single protein. Summed up:
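MPO, quantified by absorbance at 430 nm (ε = 89 000 mol−1 cm−1 per heme), chlorinating activity was measured. The HOCl produced reacts with taurine to give taurine chloramine, which oxidizes TMB to a blue product read at 655 nm. 5-Fluorotryptamine was the positive control.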

Regarding `CCC(C)CC(C)CC(O)(CO)C(=O)O[C@@H]1CC[C@H](C)[C@@]2(C)C=C([C@@H](C)CO)C(=O)C=C12` (stereo not given in full), the viability at 10 µM in data set [1] is above 98%. The Activity entry in data set [2] is “Non-toxic”; with Neutrophil, “Dose-dependent effect”. The half-inhibitory concentration (IC50) (as a rule, the concentration that inhibits the measured activity by half) is above 100 µM in data set [3], 4.17 µM in data set [4], above 100 µM in data set [5] and above 100 µM on Myeloperoxidase.
For the compound `CCC(C)CC(C)CC(O)(CO)C(=O)O[C@@H]1CC[C@H](C)[C@@]2(C)C=C([C@H](C)CO)C(=O)C=C12` (stereo not given in full), in data set [1], the viability at 10 µM is above 98%. Besides, the Activity entry in data set [2] is “Non-toxic”; in the data set with Neutrophil it was “Dose-dependent effect”. The half-maximal inhibitory concentration (IC50) in data set [3] was above 100 µM; in data set [4], 5.9 µM; in data set [5], above 100 µM; at Myeloperoxidase, above 100 µM.
Turning to `COc1cc(C(C)=O)ccc1O` [APOCYNIN], the IC50 in data set [4] turned out to be 3.9 µM.
Same read-out and setting: as for `O=c1c(O)c(-c2ccc(O)c(O)c2)oc2cc(O)cc(O)c12` [QUERCETIN], the figure is 4.86 µM.
In the case of `C=C(CO)[C@@]12O[C@@H]1[C@@]1(C)C(=CC2=O)[C@H](OC(=O)C(C)CC(C)CC(C)CC)CC[C@@H]1C` (stereo not given in full) [XYLARENONE C], the viability at 10 µM in data set [1] is above 98%. Moreover, the values for the Activity result (in data set [2]; with Neutrophil) were “Non-toxic” and “Dose-dependent effect”, respectively. The 50% inhibitory concentration (IC50) was above 100 µM in data set [3], 6.13 µM in data set [4], above 100 µM in data set [5] and above 100 µM on Myeloperoxidase.
Consider `C=C(CO)[C@@]12O[C@@H]1[C@@]1(C)C(=CC2=O)[C@H](OC(=O)C(O)(CO)CC(C)CC(C)CC)CC[C@@H]1C` (stereo not given in full) [XYLARENONE D], for which the viability at 10 µM in data set [1] is above 98%. In addition, the Activity result in data set [2] was “Non-toxic”; in the data set with Neutrophil it was “Dose-dependent effect”. The IC50 in data set [3] was above 100 µM; in data set [4] it was 5.73 µM; in data set [5], above 100 µM; on Myeloperoxidase it was above 100 µM.

(Values after ChEMBL document CHEMBL3120071, “Biologically active eremophilane-type sesquiterpenes from Camarops sp., an endophytic fungus isolated from Alibertia macrophylla” (J Nat Prod, 2014).)
